Assay results from ChEMBL document CHEMBL5303300, “EUbOPEN Chemogenomics Library - Multiplex” (2023).
Values joined by “and” are separate entries in the source; they are usually repeats but may differ in a detail not shown here. Identical values can stand only once.

System: HEK-293T
Assay: Multiplex assay against HEK293T
Assay type: toxicity, cell-based
Details: human, number of replicates 2
In short: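 Live cells carried four stains from seeding: Hoechst33342, BioTracker Green Microtubule Cytoskeleton Dye, MitoTracker Red and Annexin V Alexa Fluor 680. They were imaged on a CQ1 microscope at 37°C and 5% CO2 after compound addition. Using CellPathfinder machine-learning gating, cells were split into Hoechst high-intensity objects or normal cells, normal cells into healthy, pyknosed or fragmented nuclei, and pyknosed cells into mitotic or apoptotic; tubulin, mitochondrial-mass and membrane-permeability phenotypes are per cents of healthy-nucleus cells.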

[1] = 12 h, 1 µM, compound concentration 1 uM
[2] = 12 h, 10 µM, compound concentration 10 uM
[3] = 24 h, 1 µM, compound concentration 1 uM
[4] = 24 h, 10 µM, compound concentration 10 uM
[5] = 48 h, 1 µM, compound concentration 1 uM
[6] = 48 h, 10 µM, compound concentration 10 uM

In the case of `CNc1ncc2cc(-c3ccc(-c4cccc(C)n4)cc3Cl)c(=O)n(C[C@H]3OC[C@H](N)CO3)c2n1`, the “Population Apoptotic (%)” value [1] is reported as 57% and 63%, the “Population Fragmented Nuclei (%)” value [1] is reported as 2% and the “Population Healthy Nuclei (%)” value [1] is reported as 85% and 82%. For the same compound, the “Population Hoechst High Intensity Objects (%)” value [1] was 5% and 6%, the “Population Membrane Permeable-Phenotype (%)” value [1] was 7% and 3% and the “Population Mitochondria Different-Phenotype (%)” value [1] was 8% and 9%. For the same compound, the “Population Mitotic Cells (%)” value [1] was 42% and 36%, the “Population Normal (%)” value [1] was 94% and 93% and the “Population Pyknosed Nuclei (%)” value [1] was 11% and 15%. For the same compound, the “Population Tubulin-Different-Phenotype (%)” value [1] was 28% and 30%, the “Total Cell Count” value [1] was 581 and 605 and the “Population Apoptotic (%)” value [2] was 36% and 26%. For the same compound, the “Population Fragmented Nuclei (%)” value [2] was 6% and 8%, the “Population Healthy Nuclei (%)” value [2] was 79% and 76% and the “Population Hoechst High Intensity Objects (%)” value [2] was 30%. The “Population Membrane Permeable-Phenotype (%)” value [2] was 25% and 20%, the “Population Mitochondria Different-Phenotype (%)” value [2] was 7% and 6% and the “Population Mitotic Cells (%)” value [2] was 63% and 73%. For the same compound, the “Population Normal (%)” value [2] was 69%, the “Population Pyknosed Nuclei (%)” value [2] was 13% and 15% and the “Population Tubulin-Different-Phenotype (%)” value [2] was 57% and 65%. The “Total Cell Count” value [2] was 885 and 788, the “Population Apoptotic (%)” value [3] was 51% and 54% and the “Population Fragmented Nuclei (%)” value [3] was 3%. The “Population Healthy Nuclei (%)” value [3] was 88% and 85%, the “Population Hoechst High Intensity Objects (%)” value [3] was 3% and 5% and the “Population Membrane Permeable-Phenotype (%)” value [3] was 2% and 3%. For the same compound, the “Population Mitochondria Different-Phenotype (%)” value [3] was 2% and 5%, the “Population Mitotic Cells (%)” value [3] was 48% and 45% and the “Population Normal (%)” value [3] was 96% and 94%. For the same compound, the “Population Pyknosed Nuclei (%)” value [3] was 8% and 11%, the “Population Tubulin-Different-Phenotype (%)” value [3] was 11% and 16% and the “Total Cell Count” value [3] was 923 and 803. For the same compound, the “Population Apoptotic (%)” value [4] was 20%, the “Population Fragmented Nuclei (%)” value [4] was 6% and 8% and the “Population Healthy Nuclei (%)” value [4] was 68% and 69%. The “Population Hoechst High Intensity Objects (%)” value [4] was 31% and 34%, the “Population Membrane Permeable-Phenotype (%)” value [4] was 18% and 11% and the “Population Mitochondria Different-Phenotype (%)” value [4] was 4% and 3%. The “Population Mitotic Cells (%)” value [4] was 79%, the “Population Normal (%)” value [4] was 68% and 65% and the “Population Pyknosed Nuclei (%)” value [4] was 25% and 22%. The “Population Tubulin-Different-Phenotype (%)” value [4] was 52% and 46%, the “Total Cell Count” value [4] was 1101 and 1092 and the “Population Apoptotic (%)” value [5] was 20% and 34%. For the same compound, the “Population Fragmented Nuclei (%)” value [5] was 9% and 6%, the “Population Healthy Nuclei (%)” value [5] was 85% and 88% and the “Population Hoechst High Intensity Objects (%)” value [5] was 6% and 5%. The “Population Membrane Permeable-Phenotype (%)” value [5] was 3% and 2%, the “Population Mitochondria Different-Phenotype (%)” value [5] was 0% and 2% and the “Population Mitotic Cells (%)” value [5] was 80% and 65%. The “Population Normal (%)” value [5] was 93% and 94%, the “Population Pyknosed Nuclei (%)” value [5] was 4% and the “Population Tubulin-Different-Phenotype (%)” value [5] was 7% and 9%. For the same compound, the “Total Cell Count” value [5] was 1888 and 1385, the “Population Apoptotic (%)” value [6] was 13% and 10% and the “Population Fragmented Nuclei (%)” value [6] was 4% and 6%. For the same compound, the “Population Healthy Nuclei (%)” value [6] was 68% and 70%, the “Population Hoechst High Intensity Objects (%)” value [6] was 28% and 30% and the “Population Membrane Permeable-Phenotype (%)” value [6] was 11% and 4%. For the same compound, the “Population Mitochondria Different-Phenotype (%)” value [6] was 2% and 1%, the “Population Mitotic Cells (%)” value [6] was 86% and 89% and the “Population Normal (%)” value [6] was 71% and 69%. The “Population Pyknosed Nuclei (%)” value [6] was 26% and 22%, the “Population Tubulin-Different-Phenotype (%)” value [6] was 26% and 21% and the “Total Cell Count” value [6] was 1638 and 1597.

`CN(C)CCCNc1ccnc(Nc2cccc(Cl)c2)n1` was tested, and the “Population Apoptotic (%)” value [1] was 33% and 44%, the “Population Fragmented Nuclei (%)” value [1] was 2% and 3% and the “Population Healthy Nuclei (%)” value [1] was 86% and 87%. The “Population Hoechst High Intensity Objects (%)” value [1] was 6% and 7%, the “Population Membrane Permeable-Phenotype (%)” value [1] was 5% and 4% and the “Population Mitochondria Different-Phenotype (%)” value [1] was 17% and 13%. For the same compound, the “Population Mitotic Cells (%)” value [1] was 66% and 55%, the “Population Normal (%)” value [1] was 93% and 92% and the “Population Pyknosed Nuclei (%)” value [1] was 10% and 8%. The “Population Tubulin-Different-Phenotype (%)” value [1] was 51% and 48%, the “Total Cell Count” value [1] was 626 and 658 and the “Population Apoptotic (%)” value [2] was 52% and 65%. The “Population Fragmented Nuclei (%)” value [2] was 4% and 3%, the “Population Healthy Nuclei (%)” value [2] was 87% and 88% and the “Population Hoechst High Intensity Objects (%)” value [2] was 10% and 11%. The “Population Membrane Permeable-Phenotype (%)” value [2] was 3% and 2%, the “Population Mitochondria Different-Phenotype (%)” value [2] was 37% and 32% and the “Population Mitotic Cells (%)” value [2] was 47% and 34%. The “Population Normal (%)” value [2] was 89% and 88%, the “Population Pyknosed Nuclei (%)” value [2] was 8% and the “Population Tubulin-Different-Phenotype (%)” value [2] was 79% and 75%. The “Total Cell Count” value [2] was 466 and 581, the “Population Apoptotic (%)” value [3] was 26% and 29% and the “Population Fragmented Nuclei (%)” value [3] was 3% and 4%. The “Population Healthy Nuclei (%)” value [3] was 89%, the “Population Hoechst High Intensity Objects (%)” value [3] was 6% and the “Population Membrane Permeable-Phenotype (%)” value [3] was 5% and 3%. The “Population Mitochondria Different-Phenotype (%)” value [3] was 5% and 4%, the “Population Mitotic Cells (%)” value [3] was 73% and 70% and the “Population Normal (%)” value [3] was 93%. The “Population Pyknosed Nuclei (%)” value [3] was 7% and 6%, the “Population Tubulin-Different-Phenotype (%)” value [3] was 31% and 30% and the “Total Cell Count” value [3] was 950 and 963. The “Population Apoptotic (%)” value [4] was 43% and 66%, the “Population Fragmented Nuclei (%)” value [4] was 3% and 4% and the “Population Healthy Nuclei (%)” value [4] was 92% and 90%. For the same compound, the “Population Hoechst High Intensity Objects (%)” value [4] was 7% and 14%, the “Population Membrane Permeable-Phenotype (%)” value [4] was 6% and 3% and the “Population Mitochondria Different-Phenotype (%)” value [4] was 32% and 35%. For the same compound, the “Population Mitotic Cells (%)” value [4] was 56% and 33%, the “Population Normal (%)” value [4] was 92% and 85% and the “Population Pyknosed Nuclei (%)” value [4] was 4% and 5%. For the same compound, the “Population Tubulin-Different-Phenotype (%)” value [4] was 79% and 83%, the “Total Cell Count” value [4] was 546 and 605 and the “Population Apoptotic (%)” value [5] was 14% and 10%. The “Population Fragmented Nuclei (%)” value [5] was 11% and 8%, the “Population Healthy Nuclei (%)” value [5] was 86% and 87% and the “Population Hoechst High Intensity Objects (%)” value [5] was 9% and 8%. The “Population Membrane Permeable-Phenotype (%)” value [5] was 5% and 3%, the “Population Mitochondria Different-Phenotype (%)” value [5] was 0% and the “Population Mitotic Cells (%)” value [5] was 85% and 89%. For the same compound, the “Population Normal (%)” value [5] was 90% and 91%, the “Population Pyknosed Nuclei (%)” value [5] was 2% and 3% and the “Population Tubulin-Different-Phenotype (%)” value [5] was 15% and 17%. The “Total Cell Count” value [5] was 2534 and 2133, the “Population Fragmented Nuclei (%)” value [6] was 6% and 5% and the “Population Healthy Nuclei (%)” value [6] was 89% and 88%. The “Population Hoechst High Intensity Objects (%)” value [6] was 6% and 9%, the “Population Membrane Permeable-Phenotype (%)” value [6] was 6% and 5% and the “Population Mitochondria Different-Phenotype (%)” value [6] was 8% and 10%. The “Population Mitotic Cells (%)” value [6] was 86% and 42%, the “Population Normal (%)” value [6] was 93% and 90% and the “Population Pyknosed Nuclei (%)” value [6] was 3% and 5%. The “Population Tubulin-Different-Phenotype (%)” value [6] was 52% and the “Total Cell Count” value [6] was 814 and 883.
